SENP1 FRET inh – blocks the human SENP1 SUMO protease catalytic domain; Q9P0U3; recombinant SENP1 catalytic domain, CyPet-SUMO1-YPet FRET cleavage; inhibition, % at 10 µM; hit rate 0.21% among 360,000; AID 624204;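 active means inhibition at least 30% at 10 µM, raw YFP signal under a set limit, fluorescence ratio 0.5 to 1.5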;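 further: 0% = enzyme with DMSO and 100% = no enzyme wells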
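Material: hSENP1 catalytic domain, recombinant; medium: Tris pH 8 with BME, BSA, NP40 and catalase; compound: single concentration of 10 µM compound, 0.5% DMSO final; technique: FRET read of cyan and yellow fluorescence; timing: 50 min enzyme reaction, room temperature, light-protected; reagent: SFCypet-SUMO1-SFYpet substrate at 25 nM; control set: no-enzyme low, enzyme-DMSO high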
GRIN3A LBD mod – modulates the human NR3A ligand-binding domain; NR3A LBD differential scanning fluorimetry, Tm shift; 0% = protein alone, 100% = glycine-bound protein; Tm shift relative to glycine control, % at 25 µM; AID 1259313; hit rate 2.5% among 340,000;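 active means melting temperature shift of at least 10% of the positive control shift, at one fixed dose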
NadD block – blocks S. aureus nicotinate mononucleotide adenylyltransferase; purified NadD enzyme, colorimetric absorbance read-out; inhibition, % at 20 µM; hit rate 0.78% among 360,000; AID 602399; in the data active means inhibition above about 26%
UCH37 inh – human UCH37 deubiquitinating enzyme inhibition | inhibition, % (test concentration not listed) | purified proteasome/UCH37, Ub-AMC cleavage fluorescence | hit rate 0.33% among 330,000 | Q9Y5K5;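 active means mean inhibition over replicate wells above about 20%, limit read from the data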;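 further: 0% = compound-free wells with enzyme and 100% = wells lacking proteasome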
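Reagent: Ub-AMC substrate; assay system: Proteasome-associated human UCH37 deubiquitinase; controls: no-proteasome and no-compound wells; read-out: % inhibition of Ub-AMC cleavage fluorescence; timing: 30 min preincubation with enzyme, 25 min cleavage at room temperature; signal: AMC fluorescence from Ub-AMC cleavage, excitation 355 nm, emission 460 nm; buffer or medium: Tris-HCl pH 7.4 plus ovalbumin, ATP-MgCl2, DTT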
ATG4B inh – ATG4B (human) cysteine protease inhibition | Q9Y4P1 | ATG4B cleavage of LC3-PLA2, NBD-HPC fluorescence, 1 h | inhibition, % at 8.33 µM | hit rate 0.51% among 340,000; in the data active means inhibition above about 40%
Target sequence (Q9Y4P1 whole entry, looked up): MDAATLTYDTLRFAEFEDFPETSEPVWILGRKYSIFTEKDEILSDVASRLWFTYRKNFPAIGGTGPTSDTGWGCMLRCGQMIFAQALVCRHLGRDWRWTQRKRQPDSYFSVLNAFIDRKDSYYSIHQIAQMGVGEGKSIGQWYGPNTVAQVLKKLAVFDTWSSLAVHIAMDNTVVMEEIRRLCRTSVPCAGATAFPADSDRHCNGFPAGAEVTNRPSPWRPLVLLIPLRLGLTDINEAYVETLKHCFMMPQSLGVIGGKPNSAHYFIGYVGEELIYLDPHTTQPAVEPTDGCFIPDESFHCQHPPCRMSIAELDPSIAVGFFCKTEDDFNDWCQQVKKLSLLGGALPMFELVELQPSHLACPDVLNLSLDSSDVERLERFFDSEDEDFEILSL
ATG4B confirm – ATG4B (human) inhibition, single-dose confirmed | shares compounds with ATG4B inh | ATG4B protease fluorescent substrate cleavage assay | inhibition, % at 8.33 µM | hit rate 92% among 320 | AID 504757; in the data active means inhibition above about 39%
PLA2 ctr – inhibits human PLA2, flagging false ATG4B inhibitors | shares compounds with ATG4B inh | AID 588402 | purified PLA2, NBD-C6-HPC fluorescence, 45 min | inhibition, % at 8.33 µM | hit rate 66% among 1,600; in the data active means inhibition above about 50%
* marks the source's active call; other numbers are inactive results. Compounds with a hit are over-represented: about 3.6% of the library has one in this group of screens.

`Cc1cc(C(=O)N/N=C/c2ccc(-c3cccc(Cl)c3Cl)o2)n[nH]1` gave SENP1 FRET inh 4, GRIN3A LBD mod 13*, NadD block 13, ATG4B inh 50* and PLA2 ctr 21.
For O=C(CC(=O)Nc1ccc(Cl)c(Cl)c1)NN=Cc1ccc(O)cc1 the results were UCH37 inh -3.
Screening C/C(N)=C(/C#N)C(=O)CSc1nc2ccccc2c(=O)n1-c1ccc(C)cc1 returned UCH37 inh 2.
For O=C(c1cc(COc2c(F)cccc2F)on1)N1CCC(c2ccccc2Cl)C1 (configuration not stated) the results were SENP1 FRET inh 0, GRIN3A LBD mod -2, NadD block 1, UCH37 inh 4, ATG4B inh 40* and PLA2 ctr 55*.
`COc1ccc(C(CC(=O)NCc2ccccc2)C(C)C)cc1` (configuration not stated) gave SENP1 FRET inh -3, GRIN3A LBD mod 0, NadD block -4, UCH37 inh 1, ATG4B inh 46*, ATG4B confirm 59* and PLA2 ctr 44.
`Fc1ccc(NN=C(c2ccccc2)c2ccccn2)cc1` gave UCH37 inh 4.
Screening CCCOC(=O)c1ccc(NC(=O)COC(=O)C2CCN(c3ccc(C(F)(F)F)cn3)CC2)cc1 returned SENP1 FRET inh -4, GRIN3A LBD mod 21*, NadD block 11 and ATG4B inh -3.
For Nc1nn(-c2ccccc2)c(N)c1N=Nc1ccc2c(c1)OCO2 the results were SENP1 FRET inh -4, GRIN3A LBD mod -8, NadD block 0, UCH37 inh 6, ATG4B inh 41*, ATG4B confirm 76* and PLA2 ctr 40.
O=C(NCC1COc2ccccc2O1)c1ccccc1 (configuration not stated) was read as SENP1 FRET inh 1, GRIN3A LBD mod 1, NadD block -1, UCH37 inh 3 and ATG4B inh -6.
Screening O=C(NC(=S)Nc1ccc(Cc2ccncc2)cc1)c1ccccc1F returned SENP1 FRET inh 3, GRIN3A LBD mod 2, NadD block 3, UCH37 inh 3, ATG4B inh 52* and PLA2 ctr 56*.
CCN(CC)c1ccc(C=NNC(=O)C(O)c2ccccc2)cc1 (configuration not stated) was read as UCH37 inh -232.
For CNC(=O)Nc1cccc(-c2cc(-c3c(Cl)cccc3Cl)no2)c1 the results were SENP1 FRET inh 2, GRIN3A LBD mod 4, NadD block -14, UCH37 inh 3, ATG4B inh 59* and PLA2 ctr 65*.
CCOC(=O)CC(=O)NN=Cc1c(N)n(C)c(=O)n(C)c1=O was read as UCH37 inh 5.
For Cc1cccc(NC(=O)c2cc(NC(=O)c3ccco3)ccc2N2CCCCC2)c1 the results were SENP1 FRET inh 0, GRIN3A LBD mod 2, NadD block 1, UCH37 inh -108 and ATG4B inh 31.
Cc1ccccc1C(=O)Nc1nnc(CC(=O)NN=Cc2cn(Cc3ccccc3)c3ccccc23)s1 was read as UCH37 inh 6.
For Cc1ccc(C)c(NC(=O)CC2Sc3ccccc3NC2=O)c1 (configuration not stated) the results were SENP1 FRET inh 0, GRIN3A LBD mod -1, NadD block -2 and ATG4B inh 4.
Screening COc1cccc(C=NNC(=O)c2oc3nc(-c4ccccc4)cc(-c4ccco4)c3c2N)c1 returned UCH37 inh -13.
For O=C(CSc1nc2ccc(Cl)cc2[nH]1)NCCc1ccc(Cl)cc1 the results were SENP1 FRET inh 0, GRIN3A LBD mod 2, NadD block 4, UCH37 inh 5, ATG4B inh 46* and PLA2 ctr 50*.
